In ChEMBL document CHEMBL4811303, “Synthesis and evaluation of trypanocidal activity of derivatives of naturally occurring 2,5-diphenyloxazoles” (Bioorg Med Chem, 2021) one finds IC50 and selectivity ratio data, which are given here for 22 compounds.

In series [1] the test system is Trypanosoma brucei rhodesiense. Briefly: Trypanocidal activity against Trypanosoma brucei rhodesiense assessed as reduction in intracellular ATP production incubated for 72 hrs by CellTiter-Glo luminescent cell viability assay. Format: functional, organism-based. In a few lines:
(§1)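 Bloodstream trypanosomes in 96-well culture were exposed to compound in 5-fold serial dilutions from 25 µg/mL to 1.6 ng/mL for 72 h. Seeding and temperature: T. b. brucei, T. b. gambiense and T. b. rhodesiense at 5×10^3 cells/mL and 37 °C; T. evansi at 1×10^4 cells/mL and 37 °C; T. congolense at 2×10^5 cells/mL and 33 °C. Viability was read as intracellular ATP by CellTiter-Glo luminescence. Three replicates; IC50 calculated.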

The subject of series [2] is Trypanosoma congolense. Briefly: Trypanocidal activity against Trypanosoma congolense assessed as reduction in intracellular ATP production incubated for 72 hrs by CellTiter-Glo luminescent cell viability assay. Type of series: functional, organism-based. In a few lines:
as §1

Series [3] is described as follows: Selectivity index, ratio of IC50 for cytotoxicity against bovine MDBK cells to IC50 for Trypanocidal activity against Trypanosoma congolense.
Series [4] has as its system Trypanosoma brucei gambiense. Kind of series: Trypanocidal activity against Trypanosoma brucei gambiense assessed as reduction in intracellular ATP production incubated for 72 hrs by CellTiter-Glo luminescent cell viability assay. Type of series: functional, organism-based. In a few lines: as §1
Series [5] has as its system Trypanosoma evansi. Briefly: Trypanocidal activity against Trypanosoma evansi assessed as reduction in intracellular ATP production incubated for 72 hrs by CellTiter-Glo luminescent cell viability assay. Type of series: functional, organism-based. In a few lines:
as §1

Series [6] concerns MDBK cells (Bos taurus). Briefly: Cytotoxicity against bovine MDBK cells assessed as reduction in cell viability incubated for 72 hrs by CCK8 assay.
The test system of series [7] is Trypanosoma brucei brucei. Kind of series: Trypanocidal activity against Trypanosoma brucei brucei assessed as reduction in intracellular ATP production incubated for 72 hrs by CellTiter-Glo luminescent cell viability assay. Format: functional, organism-based. In a few lines:
as §1

Series [8] is described as follows: Selectivity index, ratio of IC50 for cytotoxicity against bovine MDBK cells to IC50 for Trypanocidal activity against Trypanosoma evansi.
A short description of series [9]: Selectivity index, ratio of IC50 for cytotoxicity against bovine MDBK cells to IC50 for Trypanocidal activity against Trypanosoma brucei brucei. Particulars: cattle.
Series [10] in a line: Selectivity index, ratio of IC50 for cytotoxicity against bovine MDBK cells to IC50 for Trypanocidal activity against Trypanosoma brucei rhodesiense.
Series [11] is described as follows: Selectivity index, ratio of IC50 for cytotoxicity against bovine MDBK cells to IC50 for Trypanocidal activity against Trypanosoma brucei gambiense. The following applies: cattle.

With `COc1ccc(OC)c(-c2cnc(-c3ccccc3)o2)c1`, the IC50 in [1] is > 88.9 µM; in series [2] it was 15.4 µM; in [4], > 88.9 µM; in series [5] it was > 88.9 µM; in [6] it was > 355 µM; in series [7] it was > 88.9 µM. In series [3], the selectivity ratio was > 23.

Consider `CC(=O)Oc1ccc(OC(C)=O)c(-c2cnc(-c3ccccc3)o2)c1`, for which the IC50 is 64.4 µM in [1]; 3.9 µM in series [2]; 41.9 µM in series [4]; 18.9 µM in series [5]; 9.6 µM in series [6]; 16.6 µM in series [7]. For the same compound, the selectivity ratio in [3] turned out to be 2.4; in series [8], 0.51; in [9], 0.58; in series [10], 0.15; in [11], 0.23.

For the compound `COc1cccc(-c2ncc(-c3ccccc3OCc3ccccc3)o2)c1OC`, the IC50 in series [1] worked out at 15.8 µM; in series [2], 7.7 µM; in series [4], 16.2 µM; in series [5] it was 16.7 µM; in series [6], 97.6 µM; in [7], 15.5 µM. Further, the selectivity ratio came out at 13 in series [3]; 5.8 in series [8]; 6.3 in series [9]; 6.2 in [10]; 6 in series [11].

Take `COc1ccc(-c2cnc(-c3cccc(OC)c3OC)o2)cc1`: the IC50 in series [1] was 77 µM; in [2] it was 17.3 µM; in series [4] it was 74.5 µM; in [5], 64.5 µM; in series [6], 22.8 µM; in [7], 76.4 µM. Moreover, the selectivity ratio came to 1.3 in series [3]; 0.35 in series [8]; 0.3 in [9]; 0.3 in series [10]; 0.31 in series [11].

As to `COc1ccc(-c2cnc(-c3ccc(OC)c(OC)c3OC)o2)c(OC)c1OC`, the IC50 worked out at 31.4 µM in series [1]; 16.4 µM in series [2]; 40.5 µM in series [4]; 60.4 µM in series [5]; 39.7 µM in series [6]; 37.6 µM in series [7]. For the same compound, the selectivity ratio in series [3] was 2.4; in series [8], 0.66; in series [9], 1.1; in [10] it was 1.3; in series [11], 0.98.

With `COc1cccc(-c2ncc(-c3ccc(OC)c(OC)c3OC)o2)c1OC`, the IC50 in series [1] amounted to 65 µM; in [2], 23.6 µM; in series [4], 63.4 µM; in [5], 59.8 µM; in series [6], 99.1 µM; in [7], 64.9 µM. Besides, the selectivity ratio in series [3] was determined as 4.2; in series [8] it was 1.7; in series [9], 1.5; in series [10] it was 1.5; in series [11], 1.6.

Regarding `COc1cccc(-c2ncc(-c3ccccc3N(C)C)o2)c1OC`, the IC50 in [1] is 23.3 µM; in series [2], 4.6 µM; in [4], 35.2 µM; in series [5], 24.7 µM; in series [6], > 308 µM; in series [7], 20.4 µM. For the same compound, the selectivity ratio is > 66 in [3]; > 12 in series [8]; > 15 in series [9]; > 13 in [10]; > 8.8 in series [11].

Take `COc1ccc(-c2cnc(-c3ccc(OC)cc3)o2)cc1`: the IC50 was > 88.9 µM in series [1]; > 88.9 µM in series [2]; > 88.9 µM in series [4]; > 88.9 µM in series [5]; > 355 µM in series [6]; > 88.9 µM in [7].

`Oc1ccccc1-c1nnc(-c2cccc(O)c2O)s1`: the IC50 was 4.4 µM in series [1]; 0.85 µM in series [2]; 4.6 µM in series [4]; 2.1 µM in series [5]; 13.6 µM in [6]; 3.9 µM in series [7]. For the same compound, the selectivity ratio in series [3] was determined as 16; in [8], 6.3; in series [9], 3.5; in series [10], 3.1; in series [11] it was 3.

As to `COc1cccc(-c2cnc(-c3cccc(OC)c3OC)o2)c1OC`, the IC50 was found to be 70.2 µM in [1]; 26.4 µM in [2]; 69.2 µM in series [4]; 65.5 µM in series [5]; 90.8 µM in series [6]; 70 µM in series [7]. In addition, the selectivity ratio came out at 3.4 in series [3]; 1.4 in [8]; 1.3 in [9]; 1.3 in series [10]; 1.3 in series [11].

Turning to `COc1cccc(-c2ncc(-c3ccccc3)o2)c1OC`, the IC50 turned out to be 84.1 µM in series [1]; 4 µM in series [2]; 84.7 µM in series [4]; 59.3 µM in series [5]; 40.6 µM in [6]; 86.6 µM in series [7]. Besides, the selectivity ratio in series [3] is 10; in series [8], 0.68; in series [9], 0.47; in series [10], 0.48; in series [11], 0.48.

Turning to `COc1ccc(OC)c(-c2cnc(-c3cc(OC)ccc3OC)o2)c1`, the IC50 is > 73.2 µM in [1]; 2.9 µM in [2]; > 73.2 µM in series [4]; > 73.2 µM in series [5]; > 293 µM in [6]; > 73.2 µM in series [7]. For the same compound, in [3], the selectivity ratio was > 100.

Regarding `COc1ccc(OC)c(-c2cnc(-c3ccccc3OC)o2)c1`, the IC50 was > 80.3 µM in series [1]; 4.3 µM in series [2]; 22.2 µM in series [4]; > 80.3 µM in series [5]; > 321 µM in series [6]; > 80.3 µM in series [7]. Also, the values for the selectivity ratio in [3] and in series [11] were > 75 and > 14, respectively.

As to `COc1cccc(-c2ncc(-c3ccccc3NC(C)=O)o2)c1OC`, the IC50 is > 73.9 µM in [1]; 38.2 µM in series [2]; > 73.9 µM in series [4]; > 73.9 µM in series [5]; > 296 µM in series [6]; > 73.9 µM in series [7]. In addition, the selectivity ratio in series [3] was > 7.8.

With `COc1ccccc1-c1cnc(-c2cccc(OC)c2OC)o1`, the IC50 in series [1] is > 80.3 µM; in series [2], 0.78 µM; in [4], > 80.3 µM; in [5], > 80.3 µM; in series [6] it was > 321 µM; in series [7] it was > 80.3 µM. Besides, in [3], the selectivity ratio was > 414.

As for `COc1ccc(OC)c(-c2cnc(-c3cccc(OC)c3OC)o2)c1`, the IC50 in [1] is > 73.2 µM; in series [2] it was 1.6 µM; in [4], > 73.2 µM; in series [5], > 73.2 µM; in series [6] it was > 293 µM; in [7] it was > 73.2 µM. The selectivity ratio in series [3] is > 188.

Regarding `CC1CS(=O)(=O)CCN1/N=C/c1ccc([N+](=O)[O-])o1` (stereo not drawn) [NIFURTIMOX], the IC50 in series [1] was found to be 4.4 µM; in series [2] it was 1.1 µM; in series [5], 2.6 µM; in series [7] it was 4.7 µM.

Turning to `Cc1ccc(C(=O)Nc2ccc(S(=O)(=O)O)c3cc(S(=O)(=O)O)cc(S(=O)(=O)O)c23)cc1NC(=O)c1cccc(NC(=O)Nc2cccc(C(=O)Nc3cc(C(=O)Nc4ccc(S(=O)(=O)O)c5cc(S(=O)(=O)O)cc(S(=O)(=O)O)c45)ccc3C)c2)c1` [SURAMIN], the IC50 turned out to be 0.076 µM in series [1]; 7.2 µM in series [2]; 0.064 µM in series [4]; 0.38 µM in series [5]; 0.066 µM in series [7].

Consider `COc1ccc(OC)c(-c2ncc(-c3ccccc3OC)o2)c1`, for which the IC50 in series [1] was > 80.3 µM; in series [2] it was > 80.3 µM; in series [4], > 80.3 µM; in [5], > 80.3 µM; in [6] it was > 321 µM; in series [7] it was > 80.3 µM.

For the compound `COc1ccccc1-c1cnc(-c2ccccc2OC)o1`, the IC50 in [1] was > 88.9 µM; in series [2], 2.8 µM; in [4], > 88.9 µM; in [5] it was > 88.9 µM; in series [6], > 355 µM; in [7] it was > 88.9 µM. In series [3], the selectivity ratio was > 128.

As to `COc1cccc(-c2ncc(-c3ccccc3O)o2)c1OC`, the IC50 was > 84.1 µM in series [1]; > 84.1 µM in series [2]; > 84.1 µM in [4]; > 84.1 µM in [5]; > 336 µM in series [6]; > 84.1 µM in [7].

As for `CCOc1ccccc1-c1cnc(-c2cccc(OC)c2OC)o1`, the IC50 in [1] is > 76.8 µM; in [2], 4.4 µM; in series [4] it was > 76.8 µM; in series [5] it was > 76.8 µM; in series [6] it was > 307 µM; in series [7], > 76.8 µM. Moreover, the selectivity ratio in series [3] was > 69.
